From ChEMBL document CHEMBL5046294, “Rational Design, Chemical Syntheses, and Biological Evaluations of Peripherally Selective Mu Opioid Receptor Ligands as Potential Opioid Induced Constipation Treatment” (J Med Chem, 2022)
Calls of active or inactive are those of the source.

Legend:
[1] = biological target: T1, Kappa-type opioid receptor (Homo sapiens, UniProt P41145); test: Displacement of [3H]-U69593 from human recombinant kappa opioid receptor by radioligand binding assay
Mu-type opioid receptor [2] = biological target: Mu-type opioid receptor (Homo sapiens, UniProt P35372); test: Antagonist activity at human recombinant mu opioid receptor assessed as reduction in DAMGO-induced […]-GTPgammaS binding; assay type: functional
[3] = biological target: T1, Kappa-type opioid receptor; test: Antagonist activity at human recombinant kappa opioid receptor assessed as reduction in U50,488H-induced […]-GTPgammaS binding; assay type: functional
Mus musculus [4] = test: Gastroprokinetic activity in Swiss Webster mouse assessed as stimulation of gastrointestinal motility by measuring time required to defecation of red fecal pellet at 10 mg/kg, po incubated for 5 mins followed by morphine addition at 5 mg/kg and measured after 20 mins by carmine red dye assay; assay type: functional; details: time 25 min
In short: (§1)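 Male Swiss Webster mice, 5–6 per group, housed singly. Compound or vehicle given s.c. or by oral gavage 5 min before morphine (10 or 5 mg/kg) or vehicle. 20 min after morphine, 0.2 mL of 6% carmine red in 0.5% CMC given orally (time 0). Time to first red pellet recorded, 6-h cutoff. Dunnett-corrected one-way ANOVA.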

Mus musculus [5] = test: Reversal of morphine induced constipation in Swiss Webster mouse at 10 mg/kg, po for 5 mins followed by morphine addition at 5 mg/kg and measured after 20 mins by carmine red dye assay; assay type: functional; in short: as §1
Mu-type opioid receptor [6] = biological target: T2, Mu-type opioid receptor (Mus musculus, UniProt P42866); test: Antagonist activity at mouse mu opioid receptor expressed in CHO cell membrane assessed as reduction in DAMGO-induced […]-GTPgammaS binding incubated for 1.5 hrs by liquid scintillation counting method; assay type: functional, cell membranes
Mu-type opioid receptor [7] = biological target: T2, Mu-type opioid receptor; test: Binding affinity to mouse mu opioid receptor expressed in CHO cells in presence of naltrexone incubated for 1.5 hrs by competitive radioligand binding assay; assay type: cell-based
In short: (§2)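 Competition binding. Membranes (30 μg protein) from CHO cells with mouse MOR or KOR, or human DOR. Incubated with radioligand and varying test concentrations in TME buffer, pH 7.4, 1.5 h at 30 °C. Filtration harvest. Nonspecific binding defined with 5 μM naltrexone (MOR), U50,488 (KOR) or SNC80 (DOR). IC₅₀ by nonlinear regression, converted to Ki by Cheng-Prusoff. Selectivity ratios taken from these Ki values. At least three independent experiments.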

[8] = biological target: T3, Delta-type opioid receptor (Homo sapiens, UniProt P41143); test: Binding affinity to human delta opioid receptor in presence of SNC80 incubated for 1.5 hrs by competitive radioligand binding assay; in short: as §2
[9] = biological target: T4, Kappa-type opioid receptor (Mus musculus, UniProt P33534); test: Binding affinity to mouse kappa opioid receptor expressed in CHO cells in presence of U50488 incubated for 1.5 hrs by competitive radioligand binding assay; assay type: cell-based; in short: as §2
[10] = Selectivity index, ratio of Ki for binding affinity to human delta opioid receptor to Ki for binding affinity to mouse mu opioid receptor; in short: as §2
Mus musculus [11] = species on record: Mus musculus; test: Selectivity index, ratio of Ki for binding affinity to mouse kappa opioid receptor to Ki for binding affinity to mouse mu opioid receptor; in short: as §2
[12] = biological target: Mu-type opioid receptor (Mus musculus) (UniProt P42866); test: Antagonist activity at mouse mu opioid receptor expressed in CHO cell membrane assessed as reduction in DAMGO-induced […]-GTPgammaS binding by measuring maximal efficacy incubated for 1.5 hrs by liquid scintillation counting method relative to control; assay type: functional, cell membranes
In short: (§3)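 [³⁵S]GTPγS binding. Membranes (10 μg protein) from CHO cells expressing MOR, KOR or DOR. Buffer TME (50 mM Tris, 3 mM MgCl₂, 0.2 mM EGTA, pH 7.4) with 100 mM NaCl, 20 μM GDP and 0.1 nM [³⁵S]GTPγS. Test compound at varying concentrations. Incubation 1.5 h at 30 °C. Nonspecific binding with 20 μM unlabeled GTPγS. Reference full agonist at 3 μM: DAMGO (MOR), U50488H (KOR), SNC80 (DOR). Filtration, then scintillation counting. Duplicates, at least three repeats.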

Mus musculus [13] = test: Antinociceptive activity against Swiss Webster mouse assessed as tail withdrawal latency from warm water by measuring maximum possible effect at 10 mg/kg, sc measured after 20 mins by warm water tail immersion assay; assay type: functional
In short: (§4)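 Male Swiss Webster mice, 5–8 weeks, 25–35 g, 6 per group. Tail immersed (distal third) in water at 56 ± 0.1 °C. Mice included only with baseline latency 2–4 s. Compound 10 mg/kg s.c.; in the challenge arm it was given 5 min before morphine 10 mg/kg s.c. Latency read 20 min after injection, 10-s cutoff. %MPE = (test − control)/(10 − control) × 100. Dunnett-corrected one-way ANOVA.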

Mus musculus [14] = test: Antinociceptive activity against Swiss Webster mouse assessed as tail withdrawal latency from warm water by measuring maximum possible effect at 10 mg/kg, sc incubated for 5 mins followed by morphine addition measured after 20 mins by warm water tail immersion assay; assay type: functional; details: time 25 min; in short: as §4
Mus musculus [15] = test: Antinociceptive activity against sc dosed Swiss Webster mouse model assessed as effect on morphine induced antinociception by measuring tail withdrawal latency from warm water incubated for 5 mins followed by morphine addition measured after 20 mins by warm water tail immersion assay; assay type: functional; details: for Activity: time 25.0 min; in short: as §4
Mus musculus [16] = test: Gastroprokinetic activity in Swiss Webster mouse assessed as stimulation of gastrointestinal motility by measuring time required to defecation of red fecal pellet at 10 mg/kg, sc incubated for 5 mins followed by morphine addition at 10 mg/kg and measured after 20 mins by carmine red dye assay; assay type: functional; details: time 25 min; in short: as §1
Mus musculus [17] = test: Gastroprokinetic activity in Swiss Webster mouse assessed as stimulation of gastrointestinal motility by measuring time required to defecation of red fecal pellet at 10 mg/kg, po incubated for 5 mins followed by morphine addition at 10 mg/kg and measured after 20 mins by carmine red dye assay; assay type: functional; details: time 25 min; in short: as §1
[18] = biological target: T4, Kappa-type opioid receptor; test: Antagonist activity at kappa opioid receptor (unknown origin) expressed in CHO cell membrane assessed as reduction in U50,488H-induced […]-GTPgammaS binding incubated for 1.5 hrs by liquid scintillation counting method; assay type: functional, cell membranes
[19] = biological target: T1, Kappa-type opioid receptor; test: Antagonist activity at kappa opioid receptor (unknown origin) expressed in CHO cell membrane assessed as reduction in U50,488H -induced […]-GTPgammaS binding by measuring maximal efficacy incubated for 1.5 hrs by liquid scintillation counting method relative to control; assay type: functional, cell membranes; in short: as §3
[20] = biological target: T3, Delta-type opioid receptor; test: Antagonist activity at human delta opioid receptor expressed in CHO cell membrane assessed as reduction in SNC80-induced […]-GTPgammaS binding incubated for 1.5 hrs by liquid scintillation counting method; assay type: functional, cell membranes
[21] = biological target: T3, Delta-type opioid receptor; test: Antagonist activity at human delta opioid receptor expressed in CHO cell membrane assessed as reduction in SNC80-induced […]-GTPgammaS binding by measuring maximal efficacy incubated for 1.5 hrs by liquid scintillation counting method relative to control; assay type: functional, cell membranes; in short: as §3
Mus musculus [22] = test: Reversal of morphine induced constipation in Swiss Webster mouse at 10 mg/kg, po for 5 mins followed by morphine addition measured after 20 mins by carmine red dye assay relative to control; assay type: functional; details: time 25 min; in short: as §1

C[N@+]1(CC2CC2)CC[C@]23c4c5ccc(O)c4O[C@H]2C(=O)CC[C@@]3(O)[C@H]1C5 [METHYLNALTREXONE]
Ki [1]: 32.1 nM | EC50 (Mu-type opioid receptor [2]): > 10000 nM | EC50 [3]: > 10000 nM | Time (Mus musculus [4]): 111 min | Activity (Mus musculus [5]; time 25.0 min): inactive

O=C(N[C@H]1CC[C@@]2(O)[C@H]3Cc4ccc(O)c5c4[C@@]2(CCN3CC2CC2)[C@H]1O5)c1ncc[nH]1
EC50 (Mu-type opioid receptor [6]): 2.01 nM | Ki (Mu-type opioid receptor [7]): 0.47 nM | Ki [8]: 70.9 nM | Ki [9]: 1.77 nM | Ratio Ki [10]: 152 | Ratio Ki (Mus musculus [11]): 4 | Emax [12]: 7.85% | Activity (Mus musculus [13]): inactive | MPE (Mus musculus [14]): 9.2% | AD50 (Mus musculus [15]; time 25 min): 5.3 mg/kg

O=C(N[C@@H]1CC[C@@]2(O)[C@H]3Cc4ccc(O)c5c4[C@@]2(CCN3CC2CC2)[C@H]1O5)c1ncc[nH]1
EC50 (Mu-type opioid receptor [6]): 1.74 nM | Ki (Mu-type opioid receptor [7]): 0.44 nM | Ki [8]: 146 nM | Ki [9]: 4.8 nM | Ratio Ki [10]: 335 | Ratio Ki (Mus musculus [11]): 11 | Emax [12]: 7.5% | Activity (Mus musculus [13]): inactive | MPE (Mus musculus [14]): 32.7% | Activity (Mus musculus [15]): inactive

O=C(Cc1cc[nH]n1)N[C@H]1CC[C@@]2(O)[C@H]3Cc4ccc(O)c5c4[C@@]2(CCN3CC2CC2)[C@H]1O5
EC50 (Mu-type opioid receptor [6]): 6.17 nM | Ki (Mu-type opioid receptor [7]): 1.05 nM | Ki [8]: 195 nM | Ki [9]: 154 nM | Activity (Mus musculus [13]): inactive | Activity (Mus musculus [15]): inactive | Time (Mus musculus [16]): 154 min | Time (Mus musculus [17]): 57 min | EC50 [18]: 99 nM | Emax ([19]; filed as antagonist): 49.9% | EC50 [20]: 20.5 nM | Emax ([21]; filed as antagonist): 69.3%

O=C(Cc1cn[nH]c1)N[C@@H]1CC[C@@]2(O)[C@H]3Cc4ccc(O)c5c4[C@@]2(CCN3CC2CC2)[C@H]1O5
Ki (Mu-type opioid receptor [7]): 0.17 nM | Ki [8]: 66.6 nM | Ki [9]: 13.9 nM | Ratio Ki [10]: 390 | Ratio Ki (Mus musculus [11]): 82 | Emax [12]: 22.2% | Activity (Mus musculus [13]): inactive | Activity (Mus musculus [15]): inactive | Time (Mus musculus [16]): 174 min | Time (Mus musculus [17]): 69 min | Activity (Mus musculus [22]): 40%

O=C(N[C@@H]1CC[C@@]2(O)[C@H]3Cc4ccc(O)c5c4[C@@]2(CCN3CC2CC2)[C@H]1O5)c1cnc[nH]1
EC50 (Mu-type opioid receptor [6]): 1.15 nM | Ki (Mu-type opioid receptor [7]): 0.58 nM | Ki [8]: 209 nM | Ki [9]: 18.8 nM | Activity (Mus musculus [13]): inactive | Activity (Mus musculus [15]): inactive | Time (Mus musculus [16]): 137 min | Time (Mus musculus [17]): 71 min | Activity (Mus musculus [22]): 38% | EC50 [18]: 11.7 nM | Emax [19]: 9.03% | Emax [21]: 22.1% | Time (Mus musculus [4]): 27 min | Activity (Mus musculus [5]; time 25 min): 75%

O=C(Cc1cn[nH]c1)N[C@H]1CC[C@@]2(O)[C@H]3Cc4ccc(O)c5c4[C@@]2(CCN3CC2CC2)[C@H]1O5
EC50 (Mu-type opioid receptor [6]): 8.17 nM | Ki (Mu-type opioid receptor [7]): 0.88 nM | Ki [8]: 3440 nM | Ki [9]: 104 nM | Ratio Ki [10]: 3920 | Ratio Ki (Mus musculus [11]): 118 | Emax [12]: 28.4% | Activity (Mus musculus [13]): inactive | Activity (Mus musculus [15]): inactive | Time (Mus musculus [16]): 172 min | Time (Mus musculus [17]): 70 min | Activity (Mus musculus [22]): 39%

O=C(Cc1cnc[nH]1)N[C@@H]1CC[C@@]2(O)[C@H]3Cc4ccc(O)c5c4[C@@]2(CCN3CC2CC2)[C@H]1O5
EC50 (Mu-type opioid receptor [6]): 4.64 nM | Ki (Mu-type opioid receptor [7]): 0.82 nM | Ki [8]: 74.5 nM | Ki [9]: 4.82 nM | Ratio Ki [10]: 91 | Ratio Ki (Mus musculus [11]): 6 | Emax [12]: 20.9% | Activity (Mus musculus [13]): inactive | Activity (Mus musculus [15]): inactive

O=C(Cc1cnc[nH]1)N[C@H]1CC[C@@]2(O)[C@H]3Cc4ccc(O)c5c4[C@@]2(CCN3CC2CC2)[C@H]1O5
EC50 (Mu-type opioid receptor [6]): 3.61 nM | Ki (Mu-type opioid receptor [7]): 1.34 nM | Ki [8]: 79.4 nM | Ki [9]: 3.57 nM | Ratio Ki [10]: 59 | Ratio Ki (Mus musculus [11]): 3 | Emax [12]: 21% | Activity (Mus musculus [13]): inactive | Activity (Mus musculus [15]): inactive

O=C(N[C@@H]1CC[C@@]2(O)[C@H]3Cc4ccc(O)c5c4[C@@]2(CCN3CC2CC2)[C@H]1O5)c1ccncc1
Time (Mus musculus [4]): 151 min | Activity (Mus musculus [5]; time 25.0 min): inactive

O=C(CCc1ncc[nH]1)N[C@H]1CC[C@@]2(O)[C@H]3Cc4ccc(O)c5c4[C@@]2(CCN3CC2CC2)[C@H]1O5
EC50 (Mu-type opioid receptor [6]): 4.26 nM | Ki (Mu-type opioid receptor [7]): 0.69 nM | Ki [8]: 3.94 nM | Ki [9]: 0.79 nM | Ratio Ki [10]: 6 | Ratio Ki (Mus musculus [11]): 1 | Emax [12]: 21.7% | Activity (Mus musculus [13]): inactive | Activity (Mus musculus [15]): inactive
